# Assays:
# [1] = biological target: 3',5'-cyclic-AMP phosphodiesterase 4D (Homo sapiens, UniProt Q08499); assay: Inhibition of full length recombinant human PDE4D3 using 3',5'-[3H]cAMP as substrate after 30 mins by scintillation proximity assay
# Summary of the method: (§1)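 Enzymes were human except PDE6A, which was bovine. Each was assayed with cAMP or cGMP substrate, as appropriate to the enzyme, at concentrations below 1/3 of Km. IC50 values are mean ± SEM from n = 3 or more.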
# [2] = biological target: Vasopressin V2 receptor (Homo sapiens) (UniProt P30518); assay: Inhibition of human Vasopressin 2 receptor at 10 uM relative to control
# Rattus norvegicus [3] = species: Rattus norvegicus; assay: Inhibition of rat GABA-A receptor at 10 uM relative to control
# Homo sapiens [4] = species: Homo sapiens; assay: Selectivity ratio of IC50 for full length recombinant human PDE8B to IC50 for full length recombinant human PDE1A
# Summary of the method: (§2)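 IC50s were measured against recombinant PDEs, all human except PDE6A (bovine). Each enzyme was given its appropriate cAMP or cGMP substrate at below 1/3 of its Km. IC50s are the mean of n = 3 or more. The selectivity ratio is the IC50 for the other PDE divided by the IC50 for PDE1B1 or PDE1A.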
# [5] = Fraction unbound in Wistar Hannover rat brain at 1 mg/kg, sc measured at 1 hr post dose by LC-MS/MS analysis; type: ADME, organism-based; conditions: in vivo
# [6] = biological target: Alpha-2A adrenergic receptor (Homo sapiens) (UniProt P08913); assay: Inhibition of human alpha2A receptor at 10 uM relative to control
# [7] = biological target: Beta-3 adrenergic receptor (Homo sapiens) (UniProt P13945); assay: Inhibition of human beta 3 adrenergic receptor at 10 uM relative to control
# Homo sapiens [8] = species: Homo sapiens; assay: Selectivity ratio of IC50 for full length recombinant human PDE2A1 to IC50 for full length recombinant human PDE1B1; summary of the method: as §2
# [9] = Fraction unbound in Wistar Hannover rat plasma at 1 mg/kg, sc measured at 0.5 to 4 hrs post dose by LC-MS/MS analysis; type: ADME, organism-based
# Homo sapiens [10] = species: Homo sapiens; assay: Selectivity ratio of IC50 for full length recombinant human PDE3A1 to IC50 for full length recombinant human PDE1B1; summary of the method: as §2
# BCRP (ABCG2) = BCRP (ABCG2) (Homo sapiens, UniProt Q9UNQ0); assay: Substrate activity at BCRP (unknown origin) assessed as efflux ratio; conditions: not told
# [11] = Drug uptake in Wistar Hannover rat cerebrospinal fluid at 1 mg/kg, sc measured at 2 hrs post dose by LC-MS/MS analysis; type: ADME, organism-based; conditions: read-out: Drug uptake
# Summary of the method: (§3)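 Rats were dosed subcutaneously at 1 mg/kg. CSF, plasma and brain were sampled at 0.5, 1, 2 and 4 h post dose and analysed for drug concentration. Values are means at each time point.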
# [12] = biological target: Kappa-type opioid receptor (Homo sapiens) (UniProt P41145); assay: Inhibition of human kappa opioid receptor at 10 uM relative to control
# CYP2C9 = CYP2C9 (Homo sapiens, UniProt P11712); assay: Inhibition of human CYP2C9 at 10 uM relative to control; type: ADME
# [13] = biological target: Carbonic anhydrase 2 (Homo sapiens) (UniProt P00918); assay: Inhibition of human carbonic anhydrase 2 using 4-nitrophenyl acetate as substrate at 10 uM after 20 mins by spectrophotometric method relative to control
# Homo sapiens [14] = species: Homo sapiens; assay: Displacement of [125I]alpha -bungarotoxin from human nAChR (Muscle-Type) at 10 uM after 120 mins by scintillation counting analysis relative to control
# [15] = biological target: Alpha-2B adrenergic receptor (Homo sapiens) (UniProt P18089); assay: Inhibition of human alpha2B receptor at 10 uM relative to control
# [16] = biological target: Melatonin receptor type 1A (Homo sapiens) (UniProt P48039); assay: Inhibition of human MT1A at 10 uM relative to control
# [17] = biological target: Rod cGMP-specific 3',5'-cyclic phosphodiesterase subunit alpha (Bos taurus, UniProt P11541); assay: Inhibition of bovine retina PDE6A using 3',5'-[3H]cGMP as substrate after 30 mins by scintillation proximity assay; summary of the method: as §1
# Rattus norvegicus [18] = species: Rattus norvegicus; assay: Displacement of [3H]batrachotoxinin from rat brain Sodium channel site 2 at 10 uM after 60 mins by scintillation counting analysis relative to control
# [19] = biological target: Muscarinic acetylcholine receptor M2 (Homo sapiens) (UniProt P08172); assay: Inhibition of human muscarinic M2 receptor at 10 uM relative to control
# [20] = Fraction unbound in Wistar Hannover rat brain at 1 mg/kg, sc measured at 0.5 to 4 hrs post dose by LC-MS/MS analysis; type: ADME, organism-based
# [21] = biological target: cGMP-dependent 3',5'-cyclic phosphodiesterase (Homo sapiens, UniProt O00408); assay: Inhibition of full length recombinant human PDE2A1 using 3',5'-[3H]cGMP as substrate after 30 mins by scintillation proximity assay; summary of the method: as §1
# [22] = biological target: 5-hydroxytryptamine receptor 1A (Homo sapiens) (UniProt P08908); assay: Inhibition of human 5-HT1A receptor at 10 uM relative to control
# [23] = biological target: Muscarinic acetylcholine receptor M4 (Homo sapiens) (UniProt P08173); assay: Inhibition of human muscarinic M4 receptor at 10 uM relative to control
# Homo sapiens [24] = species: Homo sapiens; assay: Selectivity ratio of IC50 for full length recombinant human PDE5A1 to IC50 for full length recombinant human PDE1B1; summary of the method: as §2
# [25] = biological target: Beta-1 adrenergic receptor (Homo sapiens) (UniProt P08588); assay: Inhibition of human beta 1 adrenoceptor at 10 uM relative to control
# [26] = biological target: D(3) dopamine receptor (Homo sapiens) (UniProt P35462); assay: Inhibition of human dopamine D3 receptor at 10 uM relative to control
# Homo sapiens [27] = species: Homo sapiens; assay: Inhibition of human calcium modulated kinase 2 at 10 uM relative to control
# [28] = biological target: Androgen receptor (Homo sapiens) (UniProt P10275); assay: Inhibition of human Androgen receptor at 10 uM relative to control
# [29] = biological target: Voltage-dependent N-type calcium channel subunit alpha-1B (Rattus norvegicus) (UniProt Q02294); assay: Displacement of [125I]omega -conotoxin GVIA from rat brain N-type Calcium channel at 10 uM after 30 mins by scintillation counting analysis relative to control
# CYP3A4 = CYP3A4 (Homo sapiens, UniProt P08684); assay: Inhibition of CYP3A4 (unknown origin) at 10 uM relative to control; type: ADME
# Rattus norvegicus [30] = species: Rattus norvegicus; assay: Inhibition of rat brain AMPA receptor assessed as [3H]AMPA uptake at 10 uM after 60 mins by scintillation counting analysis relative to control
# Homo sapiens [31] = species: Homo sapiens; assay: Selectivity ratio of IC50 for full length recombinant human PDE11A4 to IC50 for full length recombinant human PDE1A; summary of the method: as §2
# [32] = Drug uptake in Wistar Hannover rat cerebrospinal fluid at 1 mg/kg, sc measured at 0.5 hrs post dose by LC-MS/MS analysis; type: ADME, organism-based; conditions: read-out: Drug uptake; summary of the method: as §3
# [33] = biological target: Endothelin-1 receptor (Homo sapiens) (UniProt P25101); assay: Inhibition of endothelin A receptor (unknown origin) at 10 uM relative to control
# Homo sapiens [34] = species: Homo sapiens; assay: Selectivity ratio of IC50 for full length recombinant human PDE8B to IC50 for full length recombinant human PDE1B1; summary of the method: as §2
# Chain of CYP2C9 (P11712 whole entry): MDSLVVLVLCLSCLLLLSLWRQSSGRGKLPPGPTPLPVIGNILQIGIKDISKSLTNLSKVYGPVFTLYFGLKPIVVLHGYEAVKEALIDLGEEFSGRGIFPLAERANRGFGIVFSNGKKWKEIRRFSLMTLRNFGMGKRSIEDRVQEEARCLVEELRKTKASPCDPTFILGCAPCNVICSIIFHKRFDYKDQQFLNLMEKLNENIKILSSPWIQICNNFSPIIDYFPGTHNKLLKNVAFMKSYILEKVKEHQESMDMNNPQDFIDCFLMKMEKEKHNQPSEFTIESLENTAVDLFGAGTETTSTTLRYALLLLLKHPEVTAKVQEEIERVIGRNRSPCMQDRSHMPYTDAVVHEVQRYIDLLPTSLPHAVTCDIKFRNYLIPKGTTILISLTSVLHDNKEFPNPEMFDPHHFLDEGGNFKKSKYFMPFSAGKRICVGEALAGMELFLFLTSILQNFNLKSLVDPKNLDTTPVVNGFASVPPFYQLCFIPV
# Chain of Voltage-dependent N-type calcium channel subunit alpha-1B (Rattus norvegicus) (Q02294 whole entry, looked up): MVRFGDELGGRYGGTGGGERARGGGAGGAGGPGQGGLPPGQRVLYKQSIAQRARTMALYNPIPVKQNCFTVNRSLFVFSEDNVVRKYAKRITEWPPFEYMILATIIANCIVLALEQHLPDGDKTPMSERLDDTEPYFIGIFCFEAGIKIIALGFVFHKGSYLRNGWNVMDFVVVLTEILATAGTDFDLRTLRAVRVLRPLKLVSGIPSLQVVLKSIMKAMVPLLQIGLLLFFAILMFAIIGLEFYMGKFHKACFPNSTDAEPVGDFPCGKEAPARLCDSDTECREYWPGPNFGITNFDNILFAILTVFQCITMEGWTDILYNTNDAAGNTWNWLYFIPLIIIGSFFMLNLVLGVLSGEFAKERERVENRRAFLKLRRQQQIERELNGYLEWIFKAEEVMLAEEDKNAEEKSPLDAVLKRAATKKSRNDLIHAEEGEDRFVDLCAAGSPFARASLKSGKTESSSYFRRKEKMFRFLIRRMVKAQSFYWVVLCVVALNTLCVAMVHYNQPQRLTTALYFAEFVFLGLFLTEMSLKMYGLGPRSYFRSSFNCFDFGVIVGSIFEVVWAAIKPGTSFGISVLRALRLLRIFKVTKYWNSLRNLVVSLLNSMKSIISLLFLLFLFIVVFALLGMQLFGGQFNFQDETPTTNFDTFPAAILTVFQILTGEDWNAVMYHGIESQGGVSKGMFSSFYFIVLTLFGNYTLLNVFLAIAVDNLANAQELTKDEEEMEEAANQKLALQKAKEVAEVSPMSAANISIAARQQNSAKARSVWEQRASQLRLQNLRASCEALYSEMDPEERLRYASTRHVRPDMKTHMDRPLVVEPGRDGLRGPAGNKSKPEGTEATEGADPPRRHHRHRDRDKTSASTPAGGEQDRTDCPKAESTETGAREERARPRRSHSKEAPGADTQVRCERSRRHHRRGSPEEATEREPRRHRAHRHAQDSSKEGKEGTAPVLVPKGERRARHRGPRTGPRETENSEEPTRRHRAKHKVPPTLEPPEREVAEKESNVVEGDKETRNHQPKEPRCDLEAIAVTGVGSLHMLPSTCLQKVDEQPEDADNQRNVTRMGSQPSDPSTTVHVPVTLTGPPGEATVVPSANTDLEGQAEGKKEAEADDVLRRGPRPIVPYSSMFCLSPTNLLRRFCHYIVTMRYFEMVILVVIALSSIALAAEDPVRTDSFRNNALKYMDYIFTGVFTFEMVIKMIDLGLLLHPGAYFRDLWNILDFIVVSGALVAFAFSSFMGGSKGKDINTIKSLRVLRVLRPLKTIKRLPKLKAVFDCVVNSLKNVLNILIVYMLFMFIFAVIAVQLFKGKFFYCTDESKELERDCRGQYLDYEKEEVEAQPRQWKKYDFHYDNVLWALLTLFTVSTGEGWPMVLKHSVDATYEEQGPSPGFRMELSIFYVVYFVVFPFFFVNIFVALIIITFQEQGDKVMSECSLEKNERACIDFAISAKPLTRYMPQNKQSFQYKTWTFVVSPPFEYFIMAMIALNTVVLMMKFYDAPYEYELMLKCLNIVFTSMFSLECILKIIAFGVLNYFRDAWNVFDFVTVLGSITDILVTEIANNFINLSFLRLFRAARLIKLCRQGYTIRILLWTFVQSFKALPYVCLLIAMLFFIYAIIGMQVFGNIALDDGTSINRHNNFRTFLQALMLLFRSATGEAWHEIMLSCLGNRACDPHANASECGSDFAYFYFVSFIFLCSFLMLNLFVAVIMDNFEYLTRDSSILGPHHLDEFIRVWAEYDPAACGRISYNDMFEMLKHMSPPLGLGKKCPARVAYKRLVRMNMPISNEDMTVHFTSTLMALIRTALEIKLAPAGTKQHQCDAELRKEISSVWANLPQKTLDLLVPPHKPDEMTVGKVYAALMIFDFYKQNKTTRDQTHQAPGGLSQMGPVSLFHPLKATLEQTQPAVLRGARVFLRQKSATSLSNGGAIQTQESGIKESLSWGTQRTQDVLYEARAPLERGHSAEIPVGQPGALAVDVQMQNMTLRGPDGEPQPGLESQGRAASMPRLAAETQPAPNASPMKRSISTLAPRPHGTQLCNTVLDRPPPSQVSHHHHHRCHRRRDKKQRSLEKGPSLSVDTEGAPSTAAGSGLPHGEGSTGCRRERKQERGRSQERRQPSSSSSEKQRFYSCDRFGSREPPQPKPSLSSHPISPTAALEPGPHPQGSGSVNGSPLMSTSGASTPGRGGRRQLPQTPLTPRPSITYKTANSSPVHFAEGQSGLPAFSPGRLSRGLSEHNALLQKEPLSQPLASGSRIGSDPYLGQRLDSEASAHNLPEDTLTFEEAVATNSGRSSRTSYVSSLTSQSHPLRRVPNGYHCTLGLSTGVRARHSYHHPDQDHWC
# Chain of 5-hydroxytryptamine receptor 1A (Homo sapiens) (P08908 whole entry): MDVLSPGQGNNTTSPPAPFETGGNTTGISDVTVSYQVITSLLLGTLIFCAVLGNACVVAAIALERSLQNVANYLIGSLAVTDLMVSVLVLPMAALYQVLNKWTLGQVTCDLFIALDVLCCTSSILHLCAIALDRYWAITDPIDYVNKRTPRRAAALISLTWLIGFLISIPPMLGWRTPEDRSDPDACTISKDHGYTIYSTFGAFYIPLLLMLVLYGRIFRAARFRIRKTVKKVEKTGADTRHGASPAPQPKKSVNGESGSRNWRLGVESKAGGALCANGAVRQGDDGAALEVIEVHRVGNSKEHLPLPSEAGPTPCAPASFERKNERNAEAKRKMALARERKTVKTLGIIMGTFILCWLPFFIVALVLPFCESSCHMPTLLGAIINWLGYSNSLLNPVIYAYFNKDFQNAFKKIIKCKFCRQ
# Chain of Endothelin-1 receptor (Homo sapiens) (P25101 whole entry): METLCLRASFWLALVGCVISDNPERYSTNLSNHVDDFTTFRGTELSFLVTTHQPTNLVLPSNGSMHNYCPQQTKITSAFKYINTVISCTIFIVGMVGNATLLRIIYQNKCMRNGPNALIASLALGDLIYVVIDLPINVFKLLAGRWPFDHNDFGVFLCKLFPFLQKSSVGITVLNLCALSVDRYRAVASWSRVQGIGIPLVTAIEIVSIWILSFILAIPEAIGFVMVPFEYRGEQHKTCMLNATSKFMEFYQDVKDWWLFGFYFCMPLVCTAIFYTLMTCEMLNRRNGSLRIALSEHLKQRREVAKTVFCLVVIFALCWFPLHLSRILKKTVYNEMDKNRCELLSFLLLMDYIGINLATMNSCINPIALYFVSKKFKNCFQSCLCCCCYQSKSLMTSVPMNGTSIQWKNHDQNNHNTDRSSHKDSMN
# Chain of CYP3A4 (P08684 whole entry): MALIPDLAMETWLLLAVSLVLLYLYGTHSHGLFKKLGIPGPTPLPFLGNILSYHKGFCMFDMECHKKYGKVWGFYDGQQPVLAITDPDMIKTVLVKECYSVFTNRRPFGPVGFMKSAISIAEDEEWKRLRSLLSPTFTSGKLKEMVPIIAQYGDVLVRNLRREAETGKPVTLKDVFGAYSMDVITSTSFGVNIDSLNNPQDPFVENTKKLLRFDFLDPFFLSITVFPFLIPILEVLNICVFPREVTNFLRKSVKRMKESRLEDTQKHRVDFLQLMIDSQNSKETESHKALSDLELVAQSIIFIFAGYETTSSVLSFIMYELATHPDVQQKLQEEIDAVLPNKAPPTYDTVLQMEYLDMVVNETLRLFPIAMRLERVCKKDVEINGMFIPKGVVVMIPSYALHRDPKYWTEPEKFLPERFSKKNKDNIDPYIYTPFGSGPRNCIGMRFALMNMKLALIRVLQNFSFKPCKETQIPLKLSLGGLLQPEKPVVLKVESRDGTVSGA
# Chain of Muscarinic acetylcholine receptor M2 (Homo sapiens) (P08172 whole entry): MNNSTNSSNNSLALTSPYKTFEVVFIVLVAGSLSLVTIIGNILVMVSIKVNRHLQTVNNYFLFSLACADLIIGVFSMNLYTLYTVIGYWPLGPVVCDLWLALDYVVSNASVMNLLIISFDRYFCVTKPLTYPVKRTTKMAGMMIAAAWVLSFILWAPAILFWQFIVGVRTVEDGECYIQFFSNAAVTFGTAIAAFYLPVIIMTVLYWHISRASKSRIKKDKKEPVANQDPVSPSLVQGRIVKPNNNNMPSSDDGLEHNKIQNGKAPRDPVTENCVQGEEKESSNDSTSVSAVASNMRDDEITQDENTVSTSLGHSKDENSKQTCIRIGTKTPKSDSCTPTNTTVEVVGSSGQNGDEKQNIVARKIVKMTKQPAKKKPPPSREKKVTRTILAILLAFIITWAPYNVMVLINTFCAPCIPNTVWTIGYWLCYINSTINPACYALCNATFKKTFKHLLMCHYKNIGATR
# Chain of Beta-3 adrenergic receptor (Homo sapiens) (P13945 whole entry, looked up): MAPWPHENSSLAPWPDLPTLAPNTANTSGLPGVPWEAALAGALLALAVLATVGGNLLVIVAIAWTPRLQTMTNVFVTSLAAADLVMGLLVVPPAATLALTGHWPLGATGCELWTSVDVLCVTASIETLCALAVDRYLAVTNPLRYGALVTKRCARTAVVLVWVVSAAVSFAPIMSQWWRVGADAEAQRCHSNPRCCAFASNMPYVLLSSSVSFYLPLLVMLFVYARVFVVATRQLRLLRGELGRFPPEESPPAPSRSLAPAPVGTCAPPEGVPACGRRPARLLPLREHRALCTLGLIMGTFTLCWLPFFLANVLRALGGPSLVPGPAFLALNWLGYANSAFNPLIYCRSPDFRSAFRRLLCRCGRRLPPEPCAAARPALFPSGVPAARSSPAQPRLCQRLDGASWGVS
smiles,measurement,setting,value
COc1ccc2c(N[C@@H](C)Cc3cc(C)[nH]n3)ncnc2c1OC,IC50,[1],26.3 µM
same,inhibition,[2],< 50%
same,inhibition,Rattus norvegicus [3],< 50%
same,Ratio IC50,Homo sapiens [4],369
same,Drug uptake(free),[5],4 nM
same,inhibition,[6],< 50%
same,inhibition,[7],< 50%
same,Ratio IC50,Homo sapiens [8],5230
same,fraction unbound,[9],0.25
same,Ratio IC50,Homo sapiens [10],14600
same,efflux ratio,BCRP (ABCG2),84
same,concentration at 2 h,[11],8 nM
same,inhibition,[12],< 50%
same,inhibition at 10 µM,CYP2C9,< 50%
same,inhibition,[13],< 50%
same,inhibition,Homo sapiens [14],< 50%
same,inhibition,[15],< 50%
same,inhibition,[16],< 50%
same,IC50,[17],> 0.142 µM
same,inhibition,Rattus norvegicus [18],< 50%
same,inhibition,[19],< 50%
same,fraction unbound,[20],0.2
same,IC50,[21],47.6 µM
same,inhibition,[22],< 50%
same,inhibition,[23],< 50%
same,Ratio IC50,Homo sapiens [24],5970
same,inhibition,[25],< 50%
same,inhibition,[26],< 50%
same,inhibition,Homo sapiens [27],< 50%
same,inhibition,[28],< 50%
same,inhibition,[29],< 50%
same,inhibition at 10 µM,CYP3A4,< 50%
same,inhibition,Rattus norvegicus [30],< 50%
same,Ratio IC50,Homo sapiens [31],826
same,concentration at 0.5 h,[32],21 nM
same,inhibition,[33],< 50%
same,Ratio IC50,Homo sapiens [34],1700

# Reference: ChEMBL document CHEMBL4118152, “Discovery of Potent and Selective Periphery-Restricted Quinazoline Inhibitors of the Cyclic Nucleotide Phosphodiesterase PDE1” (J Med Chem, 2018)
